Active and inactive are the calls of the source. No cut-off for these calls is given here.
How the values were obtained:
[1] = molecular target: T1, Type-1 angiotensin II receptor (Homo sapiens, UniProt P30556); test: Displacement of [125I]Tyr4-Sar1,Ile8-Angiotensin II from human Angiotensin 1 receptor after 60 mins by scintillation counting
T1 sequence (P30556 whole entry): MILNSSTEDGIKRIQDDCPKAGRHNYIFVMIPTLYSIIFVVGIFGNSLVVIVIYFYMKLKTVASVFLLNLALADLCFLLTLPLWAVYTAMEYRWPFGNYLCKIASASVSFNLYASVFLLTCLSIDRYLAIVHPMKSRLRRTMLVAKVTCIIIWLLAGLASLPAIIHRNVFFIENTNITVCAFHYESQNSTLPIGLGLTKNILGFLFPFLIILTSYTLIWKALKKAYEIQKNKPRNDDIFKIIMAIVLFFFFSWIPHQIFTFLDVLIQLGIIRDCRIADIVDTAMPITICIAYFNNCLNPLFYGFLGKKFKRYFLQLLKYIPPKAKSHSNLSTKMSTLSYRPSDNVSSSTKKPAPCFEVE

[2] = molecular target: T2, Peroxisome proliferator-activated receptor gamma (Homo sapiens, UniProt P37231); test: Partial agonist activity at human PPARgamma-LBD/Gal4 DNA binding domain by transactivation assay
T2 sequence (P37231 whole entry): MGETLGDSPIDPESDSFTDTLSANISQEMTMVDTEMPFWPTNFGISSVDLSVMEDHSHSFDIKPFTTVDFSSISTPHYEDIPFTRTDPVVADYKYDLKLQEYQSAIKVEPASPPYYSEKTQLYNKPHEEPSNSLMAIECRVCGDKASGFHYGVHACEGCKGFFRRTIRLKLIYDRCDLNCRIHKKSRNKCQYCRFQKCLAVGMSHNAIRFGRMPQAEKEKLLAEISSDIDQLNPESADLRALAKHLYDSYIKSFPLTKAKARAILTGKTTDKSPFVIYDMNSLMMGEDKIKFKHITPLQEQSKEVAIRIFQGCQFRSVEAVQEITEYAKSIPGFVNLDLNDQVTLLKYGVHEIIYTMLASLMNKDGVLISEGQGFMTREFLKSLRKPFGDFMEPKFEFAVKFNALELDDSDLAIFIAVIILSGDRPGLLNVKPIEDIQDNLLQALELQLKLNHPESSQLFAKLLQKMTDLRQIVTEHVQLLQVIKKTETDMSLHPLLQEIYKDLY

Rattus norvegicus [3] = test: Antidiabetic activity in ZDF rat assessed as body weight gain at 3 mg/kg, po QD for 40 days measured on day 6 (reference value: 133+/-9 g); type: functional, organism-based; set-up: dose 3 mg/kg
Rattus norvegicus [4] = test: Antidiabetic activity in ZDF rat assessed as blood glucose level at 3 mg/kg, po QD for 40 days (reference value: 771+/-60 mg/dL); type: functional
Rattus norvegicus [5] = test: Antidiabetic activity in ZDF rat assessed as body weight gain at 3 mg/kg, po QD for 40 days (reference value: 133+/-9 g); type: functional
Procedure, shortened: (§1)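 Male ZDF rats, starting at about 6 weeks old, were dosed orally once daily for 40 days in 1.5% CMC/0.2% Tween 20 suspension, n = 8/group. Body weight was followed over the study. Gain was calculated per animal from day 0 to day 40 and compared with vehicle and pioglitazone (3 mg/kg) groups. Data are mean ± SEM.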

Rattus norvegicus [6] = test: Antidiabetic activity in ZDF rat assessed as adiponectin level at 3 mg/kg, po QD for 40 days (reference value: 11.9+/-1.5 ug/ml); type: functional
Rattus norvegicus [7] = test: Antidiabetic activity in ZDF rat assessed as triglyceride level at 3 mg/kg, po QD for 40 days (reference value: 618+/-52 mg/dL); type: functional
Rattus norvegicus [8] = test: Antidiabetic activity in ZDF rat assessed as body weight gain at 100 mg/kg, po QD for 40 days (reference value: 133+/-9 g); type: functional; procedure, shortened: as §1
Rattus norvegicus [9] = test: Antidiabetic activity in ZDF rat assessed as body weight gain at 100 mg/kg, po QD for 40 days measured on day 32 (reference value: 133+/-9 g); type: functional, organism-based; set-up: dose 100 mg/kg
Rattus norvegicus [10] = test: Antidiabetic activity in ZDF rat assessed as triglyceride level at 100 mg/kg, po QD for 40 days (reference value: 618+/-52 mg/dL); type: functional
Rattus norvegicus [11] = test: Antidiabetic activity in ZDF rat assessed as adiponectin level at 100 mg/kg, po QD for 40 days (reference value: 11.9+/-1.5 ug/ml); type: functional
Rattus norvegicus [12] = test: Antidiabetic activity in ZDF rat assessed as blood glucose level at 100 mg/kg, po QD for 40 days (reference value: 771+/-60 mg/dL); type: functional

IC50 [1]	EC50 [2]	SMILES	other results
8.2 nM	762 nM	Cc1cc(C)c2nc(C3CC3)n([C@H]3CCc4cc(-c5ccccc5-c5nnn[nH]5)ccc43)c2n1	–
13.3 nM	1320 nM	CCCc1nc2c(C)cc(C)nc2n1[C@H]1CCc2cc(-c3ccccc3-c3nnn[nH]3)ccc21	–
238 nM	2200 nM	CCCCc1nc2c(C)cc(C)nc2n1C1CCc2cc(-c3ccccc3-c3nn[nH]n3)ccc21 (racemic)	–
16.9 nM	264 nM	CCc1cc(C)c2nc(C(C)C)n([C@H]3CCc4cc(-c5ccccc5-c5nnn[nH]5)ccc43)c2n1	–
661 nM	2620 nM	CCc1nc2c(C)cc(C)nc2n1[C@@H]1CCc2cc(-c3ccccc3-c3nnn[nH]3)ccc21	–
15.7 nM	1340 nM	CCc1c(C)nc2c(nc(CC)n2[C@H]2CCc3cc(-c4ccccc4-c4nnn[nH]4)ccc32)c1C	–
10.2 nM	295 nM	Cc1cc(C)c2nc(C(C)C)n([C@H]3CCc4cc(-c5ccccc5-c5nnn[nH]5)ccc43)c2n1	–
96 nM	574 nM	CCc1nc2c(C)cc(C)nc2n1C1CCc2cc(-c3ccccc3-c3nn[nH]n3)ccc21 (racemic)	–
–	> 20000 nM	CCc1nc2c(C)cc(C)nc2n1Cc1ccc(-c2ccccc2-c2nnn[nH]2)cc1 [L-158809]	–
5.2 nM	–	CCc1nc2c(C)cc(Cc3ccccc3)nc2n1[C@H]1CCc2cc(-c3ccccc3-c3nnn[nH]3)ccc21	–
3.5 nM	89 nM	Cc1cc(CC(C)C)nc2c1nc(C(C)C)n2[C@H]1CCc2cc(-c3ccccc3-c3nnn[nH]3)ccc21	–
748 nM	165 nM	CCc1nc2c(CC(C)C)cc(C)nc2n1[C@H]1CCc2cc(-c3ccccc3-c3nnn[nH]3)ccc21	–
–	–	CCc1ccc(CCOc2ccc(CC3SC(=O)NC3=O)cc2)nc1 (stereo unspecified) [PIOGLITAZONE]	Activity (Rattus norvegicus [3]): Active; Activity (Rattus norvegicus [4]): 118 mg/dL; Activity (Rattus norvegicus [5]): 269 g; Activity (Rattus norvegicus [6]): 30.5 µg/mL; Activity (Rattus norvegicus [7]): 316 mg/dL
–	1520 nM	CCCc1nc2c(C)cc(-c3nc4ccccc4n3C)cc2n1Cc1ccc(-c2ccccc2C(=O)O)cc1	Activity (Rattus norvegicus [8]): 157 g; Activity (Rattus norvegicus [9]): Active; Activity (Rattus norvegicus [10]): 935 mg/dL; Activity (Rattus norvegicus [11]): 13.2 µg/mL; Activity (Rattus norvegicus [12]): 510 mg/dL
10.5 nM	175 nM	CCc1nc2c(C)cc(CC(C)C)nc2n1[C@H]1CCc2cc(-c3ccccc3C(=O)O)ccc21	–
202 nM	1820 nM	CCc1nc2c(C)c(C)c(C)nc2n1[C@H]1CCc2cc(-c3ccccc3-c3nnn[nH]3)ccc21	–
7.6 nM	591 nM	CCc1nc2c(C)cc(C)nc2n1[C@H]1CCc2cc(-c3ccccc3-c3nnn[nH]3)ccc21	–
6.8 nM	494 nM	CCc1cc(C)c2nc(CC)n([C@H]3CCc4cc(-c5ccccc5-c5nnn[nH]5)ccc43)c2n1	–
